Published values pooled from the literature.
Each line is one published result; the experiments were not run side by side.
Target: Serine/threonine-protein kinase OSR1 (OXSR1, Homo sapiens, UniProt O95747)

SMILES	assay	conditions	remaining binding
COc1ncc2cc3ccccc3nc2c1C#N	cell-free assay, competition with immobilised ligand	5 µM	100%
CNC(=O)c1ccc(Nc2ncc(C(F)(F)F)c(NCc3nccnc3N(C)S(C)(=O)=O)n2)cc1	cell-free assay, competition with immobilised ligand	0.1 µM	100%
c1cncc(-c2cccc(Nc3nccc(NC4CCCCC4)n3)c2)c1	binding, competition with immobilised ligand	10 µM	100%
O=C(Nc1c[nH]nc1C(=O)NC1CCNCC1)c1cc(F)cc(F)c1	binding, competition with immobilised ligand	1 µM	100%
N[C@H]1CCN(c2nccc(-c3cnn4ncccc34)n2)C1	binding	1 µM	86%
O=C(c1ccc(Nc2ncc(Cl)c(-c3cc4ccccc4s3)n2)cc1)N1CCC(N2CCCC2)CC1	binding, competition with immobilised ligand	1 µM	74%
O=C(O)[C@@H]1[C@@H](Cn2nnc3ccccc3c2=O)CC[C@H]1C(=O)c1ccc(OCCC2CCOCC2)cc1	cell-free assay, competition with immobilised ligand	1 µM	100%
COc1ccnn2ncc(-c3ccnc(N(C)C)n3)c12	binding	1 µM	87%
O=S(=O)(NC1CCC(c2cc(F)ccc2F)(S(=O)(=O)c2ccc(Cl)cc2)CC1)C(F)(F)F (stereo not shown)	cell-free assay, competition with immobilised ligand	1 µM	91%
O=C(c1ccc(Nc2nccc(-c3cc4ccccc4s3)n2)cc1)N1CCC(N2CCCC2)CC1	binding, competition with immobilised ligand	1 µM	100%
CN(C)c1ncc(F)c(-c2cnn3ncccc23)n1	binding	1 µM	95%
Nc1ncc2c(n1)-c1c([nH]c3ccc(C#CC4CC4)cc13)CCCC2	binding, competition with immobilised ligand	1 µM	86%
COc1cnc(Nc2cccc(S(N)(=O)=O)c2)nc1N1CCN(c2ccccc2)C(=O)C1	binding, competition with immobilised ligand	1 µM	100%
CN(C)c1nccc(-c2cnn3ncccc23)n1	binding	1 µM	100%
C[C@H](c1cccc(C#N)c1)n1cc(Cl)cc(C(N)=O)c1=N	cell-free assay, competition with immobilised ligand	1 µM	81%
CN(CCCC(F)(F)F)c1nccc(-c2cnn3ncccc23)n1	binding	1 µM	100%
CS(=O)(=O)N1CCCC(NC(=O)[C@H](CCC2CCCCC2)NC(=O)c2ccc(CNc3ncnc4c3nnn4-c3ccccc3)cc2)C1 (stereo partly shown)	cell-free assay, competition with immobilised ligand	0.1 µM	100%
Cc1cnc(Nc2ccc(C(=O)N3CCC(N4CCCC4)CC3)cc2)nc1-c1cc2ccccc2s1	binding, competition with immobilised ligand	1 µM	81%
C[C@H](c1ccc(F)cc1)N(Cc1cccc(C(=O)O)c1)C(=O)c1cnc2ccccc2c1	cell-free assay, competition with immobilised ligand	1 µM	100%
C[C@@H]1CCN(c2nccc(-c3cnn4ncccc34)n2)C1	binding	1 µM	75%
O=C(N[C@H]1CCCCC/C=C\C2C[C@@]2(C(=O)O)NC(=O)[C@@H]2C[C@@H](Oc3ccncc3)CN2C1=O)OC1CCCC1 (stereo partly shown)	binding, competition with immobilised ligand	1 µM	75%
F[C@@H]1CCN(c2nccc(-c3cnn4ncccc34)n2)C1	binding	1 µM	100%
